In ChEMBL document CHEMBL5344404, “Design and optimization of oestrogen receptor PROTACs based on 4-hydroxytamoxifen” (Eur J Med Chem, 2022):
Active and inactive are the calls of the source. The calls are words filed in the database; no cut-off is given here.

Tests used:
[1] = target: T1, von Hippel-Lindau disease tumor suppressor/Estrogen receptor (Homo sapiens, UniProt P03372+P40337); test: PROTAC activity at VHL/ERalpha (unknown origin); type: protein assay
Target sequence in this assay (P03372 whole entry): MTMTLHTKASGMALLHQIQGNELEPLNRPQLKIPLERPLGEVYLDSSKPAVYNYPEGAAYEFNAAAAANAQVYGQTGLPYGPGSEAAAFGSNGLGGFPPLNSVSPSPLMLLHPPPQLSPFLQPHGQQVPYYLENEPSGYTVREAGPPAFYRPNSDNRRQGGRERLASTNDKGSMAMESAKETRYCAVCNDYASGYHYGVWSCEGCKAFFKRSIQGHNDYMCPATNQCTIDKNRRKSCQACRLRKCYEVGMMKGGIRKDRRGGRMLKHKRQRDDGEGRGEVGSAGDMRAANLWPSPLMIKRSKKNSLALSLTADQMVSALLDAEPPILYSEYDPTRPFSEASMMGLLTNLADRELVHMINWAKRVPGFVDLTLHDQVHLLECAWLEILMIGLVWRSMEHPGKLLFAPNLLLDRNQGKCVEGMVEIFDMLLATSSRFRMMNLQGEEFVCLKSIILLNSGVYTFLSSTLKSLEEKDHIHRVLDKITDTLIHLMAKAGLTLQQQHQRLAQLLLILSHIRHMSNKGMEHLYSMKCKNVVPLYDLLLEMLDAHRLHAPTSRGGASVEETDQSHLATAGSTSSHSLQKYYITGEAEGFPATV
Target sequence in this assay (P40337 whole entry): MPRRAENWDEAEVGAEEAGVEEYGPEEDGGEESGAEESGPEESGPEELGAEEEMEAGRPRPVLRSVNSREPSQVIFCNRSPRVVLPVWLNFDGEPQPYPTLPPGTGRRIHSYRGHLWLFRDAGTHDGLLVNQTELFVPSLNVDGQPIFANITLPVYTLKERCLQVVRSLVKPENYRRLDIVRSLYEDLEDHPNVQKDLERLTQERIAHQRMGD

[2] = target: T1, von Hippel-Lindau disease tumor suppressor/Estrogen receptor; test: PROTAC activity at VHL E3 ligase/ERalpha in human MCF7 cells assessed as reduction in ERalpha protein level at 0.01 to 10 uM incubated for 24 hrs by Western blot analysis; type: cell-based; conditions: dose 0.01-10 µM
Outline: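 MCF-7 cells incubated with the PROTAC at several concentrations for 24 h. Lysates analysed by immunoblotting for ERα.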
Target sequence in this assay (P03372 whole entry, looked up): as the sequence (P03372 whole entry) above
Target sequence in this assay (P40337 whole entry, looked up): as the sequence (P40337 whole entry) above

[3] = target: T1, von Hippel-Lindau disease tumor suppressor/Estrogen receptor; test: PROTAC activity at VHL E3 ligase/ERalpha in human T47D cells assessed as reduction in ERalpha protein level at 0.01 to 10 uM incubated for 24 hrs by Western blot analysis; type: cell-based; conditions: dose 0.01-10 µM
Target sequence in this assay (P03372 whole entry, looked up): as the sequence (P03372 whole entry) above
Target sequence in this assay (P40337 whole entry, looked up): as the sequence (P40337 whole entry) above

[4] = target: T1, von Hippel-Lindau disease tumor suppressor/Estrogen receptor; test: PROTAC activity at VHL E3 ligase/ERalpha in human MCF7 cells assessed as reduction in ERalpha protein level at 2500 nM pretreated with MLN4924 at 1 uM for 30 mins followed by compound addition and measured after 6 hrs by Western blot analysis; type: cell-based
Target sequence in this assay (P03372 whole entry, looked up): as the sequence (P03372 whole entry) above
Target sequence in this assay (P40337 whole entry, looked up): as the sequence (P40337 whole entry) above

[5] = target: T1, von Hippel-Lindau disease tumor suppressor/Estrogen receptor; test: PROTAC activity at VHL E3 ligase/ERalpha in human MCF7 cells assessed as reduction in ERalpha protein level incubated for 24 hrs by Western blot analysis; type: cell-based
Outline: (§1)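 MCF-7 cells treated 24 h across a broad concentration range. ERα quantified on Western blots and normalized to GAPDH, then plotted against PROTAC concentration to give DC50 (concentration giving 50% protein degradation). Replicates: 2 biological for the CRBN series, triplicates for the VHL series.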
Target sequence in this assay (P03372 whole entry): as the sequence (P03372 whole entry) above
Target sequence in this assay (P40337 whole entry): as the sequence (P40337 whole entry) above

[6] = target: T1, von Hippel-Lindau disease tumor suppressor/Estrogen receptor; test: PROTAC activity at VHL E3 ligase/ERalpha in human MCF7 cells assessed as reduction in ERalpha protein level at 2500 nM pretreated with carfilzomib at 1 uM for 30 mins followed by compound addition and measured after 6 hrs by Western blot analysis; type: cell-based
Target sequence in this assay (P03372 whole entry, looked up): as the sequence (P03372 whole entry) above
Target sequence in this assay (P40337 whole entry, looked up): as the sequence (P40337 whole entry) above

[7] = target: T1, von Hippel-Lindau disease tumor suppressor/Estrogen receptor; test: PROTAC activity at VHL E3 ligase/ERalpha in human MCF7 cells assessed as reduction in ERalpha protein level at 10 nM incubated for 24 hrs by Western blot analysis; type: cell-based
Target sequence in this assay (P03372 whole entry, looked up): as the sequence (P03372 whole entry) above
Target sequence in this assay (P40337 whole entry, looked up): as the sequence (P40337 whole entry) above

[8] = target: Estrogen receptor/E3 ubiquitin-protein ligase XIAP (Homo sapiens, UniProt P03372+P98170); test: PROTAC activity at XIAP/ERalpha (unknown origin); type: protein assay
[9] = target: T2, Protein cereblon/Estrogen receptor (Homo sapiens, UniProt P03372+Q96SW2); test: PROTAC activity at CRBN/ERalpha in human MCF7 cells assessed as reduction in ERalpha protein level at 1 uM measured after 24 hrs by Western blot analysis; type: cell-based
Outline: (§2)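 MCF-7 cells given the PROTAC at 1 µM for periods of 1–48 h, with DMSO controls held 48 h. Cell lysates immunoblotted for ERα.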
Target sequence in this assay (P03372 whole entry, looked up): as the sequence (P03372 whole entry) above
Target sequence in this assay (Q96SW2 whole entry, looked up): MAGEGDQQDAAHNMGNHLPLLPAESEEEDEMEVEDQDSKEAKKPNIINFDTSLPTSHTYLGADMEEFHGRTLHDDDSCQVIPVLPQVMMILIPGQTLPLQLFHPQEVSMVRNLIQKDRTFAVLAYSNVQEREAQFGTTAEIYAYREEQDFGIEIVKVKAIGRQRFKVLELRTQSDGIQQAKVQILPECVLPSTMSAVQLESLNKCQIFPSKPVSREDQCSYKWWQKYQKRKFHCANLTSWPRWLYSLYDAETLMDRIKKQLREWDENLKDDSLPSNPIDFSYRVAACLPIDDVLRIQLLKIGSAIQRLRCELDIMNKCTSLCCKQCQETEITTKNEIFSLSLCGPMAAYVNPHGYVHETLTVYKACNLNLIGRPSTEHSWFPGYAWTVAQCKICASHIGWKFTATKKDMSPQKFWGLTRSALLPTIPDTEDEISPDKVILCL

[10] = target: T2, Protein cereblon/Estrogen receptor; test: PROTAC activity at CRBN/ERalpha in human MCF7 cells assessed as reduction in ERalpha protein level at 5 to 10 uM measured after 24 hrs by Western blot analysis; type: cell-based; conditions: dose 5-10 µM
Outline: (§3)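 MCF-7 breast cancer cells exposed to the PROTAC over a concentration series for 24 h. ERα in cell lysates then assessed by immunoblotting.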
Target sequence in this assay (P03372 whole entry, looked up): as the sequence (P03372 whole entry) above
Target sequence in this assay (Q96SW2 whole entry, looked up): as the sequence (Q96SW2 whole entry, looked up) above

[11] = target: T2, Protein cereblon/Estrogen receptor; test: PROTAC activity at CRBN/ERalpha in human MCF7 cells assessed as reduction in ERalpha protein level at 1 uM pretreated with bortezomib at 1 uM for 1 hr followed by compound addition for 12 hrs by Western blot analysis; type: cell-based
Outline: (§4)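 Rescue assay in MCF-7 cells. Cells pre-treated 1 h with bortezomib 1 µM or MLN4924 1 µM, then given the PROTAC at 1 µM for 12 h. ERα read by immunoblot.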
Target sequence in this assay (P03372 whole entry, looked up): as the sequence (P03372 whole entry) above
Target sequence in this assay (Q96SW2 whole entry, looked up): as the sequence (Q96SW2 whole entry, looked up) above

[12] = target: T2, Protein cereblon/Estrogen receptor; test: PROTAC activity at CRBN/ERalpha in human MCF7 cells assessed as reduction in ERalpha protein level at 1 uM pretreated with MLN4924 at 1 uM for 1 hr followed by compound addition for 12 hrs by Western blot analysis; type: cell-based; outline: as §4
Target sequence in this assay (P03372 whole entry, looked up): as the sequence (P03372 whole entry) above
Target sequence in this assay (Q96SW2 whole entry, looked up): as the sequence (Q96SW2 whole entry, looked up) above

[13] = target: T2, Protein cereblon/Estrogen receptor; test: PROTAC activity at CRBN/ERalpha in human MCF7 cells assessed as reduction in ERalpha protein level at 1 uM measured after 1 to 12 hrs by Western blot analysis; type: cell-based; conditions: time 1-12 hrs; outline: as §2
Target sequence in this assay (P03372 whole entry, looked up): as the sequence (P03372 whole entry) above
Target sequence in this assay (Q96SW2 whole entry, looked up): as the sequence (Q96SW2 whole entry, looked up) above

[14] = target: T2, Protein cereblon/Estrogen receptor; test: PROTAC activity at CRBN/ERalpha in human MCF7 cells assessed as reduction in ERalpha protein level incubated for 24 hrs by Western blot analysis; type: cell-based; outline: as §1
Target sequence in this assay (P03372 whole entry): as the sequence (P03372 whole entry) above
Target sequence in this assay (Q96SW2 whole entry): as the sequence (Q96SW2 whole entry, looked up) above

[15] = target: T2, Protein cereblon/Estrogen receptor; test: PROTAC activity at CRBN/ERalpha in human MCF7 cells assessed as reduction in ERalpha protein level at 1 to 5 uM incubated for 24 hrs by Western blot analysis; type: cell-based; conditions: dose 1-5 µM; outline: as §3
Target sequence in this assay (P03372 whole entry, looked up): as the sequence (P03372 whole entry) above
Target sequence in this assay (Q96SW2 whole entry, looked up): as the sequence (Q96SW2 whole entry, looked up) above

Chain of Estrogen receptor/E3 ubiquitin-protein ligase XIAP (P03372 whole entry): as the sequence (P03372 whole entry) above
Chain of Estrogen receptor/E3 ubiquitin-protein ligase XIAP (P98170 whole entry): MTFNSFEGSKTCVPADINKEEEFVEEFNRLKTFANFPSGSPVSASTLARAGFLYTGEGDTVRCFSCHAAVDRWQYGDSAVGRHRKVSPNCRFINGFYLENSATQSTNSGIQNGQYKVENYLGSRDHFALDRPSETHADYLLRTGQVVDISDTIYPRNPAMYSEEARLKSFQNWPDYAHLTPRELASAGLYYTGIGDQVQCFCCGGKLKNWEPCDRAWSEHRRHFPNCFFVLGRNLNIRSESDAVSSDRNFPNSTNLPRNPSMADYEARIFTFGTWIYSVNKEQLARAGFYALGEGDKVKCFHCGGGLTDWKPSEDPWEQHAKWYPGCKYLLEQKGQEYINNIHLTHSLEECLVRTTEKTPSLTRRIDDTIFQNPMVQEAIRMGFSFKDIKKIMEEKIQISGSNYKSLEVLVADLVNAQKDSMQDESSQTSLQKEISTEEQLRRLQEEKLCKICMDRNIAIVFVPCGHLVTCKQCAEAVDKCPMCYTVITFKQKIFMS

With `CC[C@H](C)[C@H](NC(=O)[C@H](Cc1ccc(O)cc1)NC(=O)[C@@H]1CC(O)CN1C(=O)[C@H](C)NC(=O)[C@H](CC(C)C)NC(=O)CCCCCCC(=O)NCC(=O)OC1CC[C@H]2[C@@H]3CCc4cc(O)ccc4[C@H]3CC[C@]12C)C(=O)O` (some centres not stated) the EC50 [1] was 16000 nM.
With `CC/C(=C(\c1ccc(O)cc1)c1ccc(OCCN(C)C(=O)CCc2cn(CCCC(=O)N[C@H](C(=O)N3C[C@@H](O)C[C@H]3C(=O)N[C@@H](C)c3ccc(-c4scnc4C)cc3)C(C)(C)C)nn2)cc1)c1ccccc1` the Activity [2] was “inactive”.
For `CC/C(=C(\c1ccc(O)cc1)c1ccc(OCCN(C)C(=O)CCc2cn(CCCCCC(=O)N[C@H](C(=O)N3C[C@H](O)C[C@H]3C(=O)N[C@@H](C)c3ccc(-c4scnc4C)cc3)C(C)(C)C)nn2)cc1)c1ccccc1`, the Activity [3] was “Active”, the Activity [4] was “inactive” and the EC50 [5] was 5.3 nM. The Activity [6] was “inactive” and the Activity [7] was “Active”.
For `CC/C(=C(\c1ccc(O)cc1)c1ccc(OCCN(C)C(=O)CCc2cn(CCCC(=O)N[C@H](C(=O)N3C[C@H](O)C[C@H]3C(=O)N[C@@H](C)c3ccc(-c4scnc4C)cc3)C(C)(C)C)nn2)cc1)c1ccccc1`, the Activity [3] was “Active”, the Activity [4] was “inactive” and the EC50 [5] was 4.5 nM. The Activity [6] was “inactive” and the Activity [7] was “Active”.
With `CC/C(=C(\c1ccc(O)cc1)c1ccc(OCCN(C)C(=O)COCCOCCOCCOc2cccc(C(=O)c3csc([C@@H]4CCCN4C(=O)[C@@H](NC(=O)[C@H](C)NC)C4CCCCC4)n3)c2)cc1)c1ccccc1` the EC50 [8] was 10 nM.
With `CC/C(=C(\c1ccc(O)cc1)c1ccc(OCCN(C)C(=O)CCc2cn(CCOCCOCCOCCNc3cccc4c3C(=O)N(C3CCC(=O)N(C)C3=O)C4=O)nn2)cc1)c1ccccc1` (configuration not stated) the Activity [9] was “inactive” and the Activity [10] was “Active”.
`CNCC(=O)N[C@H](C(=O)N1Cc2cc(OCCOCCOCCOCCOc3ccc(Oc4c(-c5ccc(O)cc5)sc5cc(O)ccc45)cc3)ccc2C[C@H]1C(=O)N[C@@H]1CCCc2ccccc21)C(C)(C)C` was tested, and the EC50 [8] was < 1000 nM.
In the case of `CC/C(=C(\c1ccc(O)cc1)c1ccc(OCCN(C)C(=O)CCc2cn(CCOCCOCCOCCNc3cccc4c3C(=O)N(C3CCC(=O)NC3=O)C4=O)nn2)cc1)c1ccccc1` (configuration not stated), the Activity [11] is reported as “inactive”, the Activity [12] is reported as “inactive” and the Activity [13] is reported as “inactive”. For the same molecule, the EC50 [14] was 11.9 nM and the Activity [15] was “Active”.
`CC/C(=C(\c1ccc(O)cc1)c1ccc(OCCN(C)C(=O)CCc2cn(CCOCCNc3cccc4c3C(=O)N(C3CCC(=O)NC3=O)C4=O)nn2)cc1)c1ccccc1` (configuration not stated) was tested, and the Activity [15] was “Active”.
